Experimental data from ChEMBL document CHEMBL5649170, “Sustained microglial depletion with CSF1R inhibitor impairs parenchymal plaque development in an Alzheimer's disease model” (Nat Commun, 2019).
Values belong to the molecule of their own block, whether it stands above or below them. The source made the active and inactive calls. The calls are words filed in the database; no cut-off is given here.

Experiments:
[1] = Drug concentration in wildtype mouse brain at 600 ppm administered as rodent chow starting from 1.5 months and measured after 5 months; format: ADME, tissue-based; details: route po, time 3.5 months, read-out: Ct
In short: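 WT or 5xFAD mice were fed PLX3397 in AIN-76A chow at 600 ppm or 75 ppm from 1.5 to 5 months of age. Terminal brain and plasma drug concentrations were determined at study end.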

[2] = target: T1, Macrophage colony-stimulating factor 1 receptor (Mus musculus) (UniProt P09581); test: In vivo inhibition of CSF1R in 5XFAD mouse assessed as appearance of CAA in […] cortex at 600 ppm administered as rodent chow starting from 1.5 months and measured after 5 months by immunolabeling based confocal microscopic analysis; details: route po, time 3.5 months
T1 sequence (whole entry): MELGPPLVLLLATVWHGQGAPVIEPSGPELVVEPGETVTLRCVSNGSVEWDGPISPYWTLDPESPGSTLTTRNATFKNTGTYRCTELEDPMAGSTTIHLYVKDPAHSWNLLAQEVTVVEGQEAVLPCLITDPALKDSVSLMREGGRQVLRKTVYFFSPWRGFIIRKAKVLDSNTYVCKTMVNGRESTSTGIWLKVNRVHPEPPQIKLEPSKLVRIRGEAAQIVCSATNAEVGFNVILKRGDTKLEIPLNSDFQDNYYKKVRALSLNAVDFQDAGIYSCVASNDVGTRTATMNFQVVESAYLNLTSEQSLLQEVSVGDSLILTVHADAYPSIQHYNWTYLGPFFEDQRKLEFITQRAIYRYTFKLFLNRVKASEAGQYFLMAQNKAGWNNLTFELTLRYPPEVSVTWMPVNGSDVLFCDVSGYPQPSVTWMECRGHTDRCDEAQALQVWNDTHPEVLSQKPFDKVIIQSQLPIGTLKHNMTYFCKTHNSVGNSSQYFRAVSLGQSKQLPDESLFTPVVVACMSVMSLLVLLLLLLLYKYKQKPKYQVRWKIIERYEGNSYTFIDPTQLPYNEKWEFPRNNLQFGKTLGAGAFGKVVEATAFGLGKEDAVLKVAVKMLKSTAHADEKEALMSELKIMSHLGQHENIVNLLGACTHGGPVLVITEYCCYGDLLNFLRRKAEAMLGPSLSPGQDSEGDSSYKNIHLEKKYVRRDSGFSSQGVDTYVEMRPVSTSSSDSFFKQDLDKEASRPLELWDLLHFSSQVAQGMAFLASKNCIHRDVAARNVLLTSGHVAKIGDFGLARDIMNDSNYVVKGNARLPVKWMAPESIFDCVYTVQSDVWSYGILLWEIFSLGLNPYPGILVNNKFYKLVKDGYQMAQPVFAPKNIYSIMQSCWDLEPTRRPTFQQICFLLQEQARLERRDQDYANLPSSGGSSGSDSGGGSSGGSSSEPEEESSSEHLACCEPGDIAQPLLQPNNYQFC

[3] = Toxicity in wildtype mouse assessed as time spent in center zone at 1200 ppm administered as rodent chow for 10 to 24 weeks by Open field test (reference value: 32.4 to 76.1 sec); details: in vivo, po, time 10-24 weeks
[4] = target: Tyrosine-protein kinase Fer (Homo sapiens, UniProt P16591); test: Inhibition of FER (unknown origin)
[5] = system: Mus musculus; test: Antialzheimer activity in 5XFAD mouse assessed as ApoE immunoreactivity by measuring reduction in core ApoE in cortex at 1200 ppm administered as rodent chow starting from 1.5 months and measured after 7 months by immunolabeling based confocal microscopic analysis relative to control; format: functional; parameters: scale not given: the % may be the effect or the level left; details: route po, time 5.5 months, 4015 h
[6] = system: Mus musculus; test: Antialzheimer activity in 5XFAD mouse assessed as number of Thio-S positive plaques per FOV in […] cortex at 1200 ppm administered as rodent chow starting from 1.5 months and measured after 7 months by Thio-S staining based confocal microscopic analysis (reference value: 52 to 140); format: functional; details: route po, time 5.5 months, 4015 h
[7] = target: Serine/threonine-protein kinase Sgk3 (Homo sapiens, UniProt Q96BR1); test: Inhibition of SGKL (unknown origin)
[8] = Effect on Hexb gene expression in wild type mouse thalamus at 1200 ppm administered as rodent chow starting from 1.5 months and measured after 7 months by RNA-Seq analysis (reference value: 45.201 to 52.726 RPKM); format: functional; details: route po, time 5.5 months, 4015 h
[9] = Drug concentration in 5XFAD mouse brain at 1200 ppm administered as rodent chow for 180 days; format: ADME, tissue-based; details: route po, time 180 day, read-out: Ct
[10] = target: Interleukin-1 receptor-associated kinase 4 (Homo sapiens, UniProt Q9NWZ3); test: Inhibition of IRAK4 (unknown origin)
[11] = target: Receptor-type tyrosine-protein kinase FLT3 (Homo sapiens, UniProt P36888); test: Inhibition of FLT3 (unknown origin)
[12] = target: Serine/threonine-protein kinase 25 (Homo sapiens, UniProt O00506); test: Inhibition of STK25 (unknown origin)
[13] = target: Protein kinase C delta type (Homo sapiens, UniProt Q05655); test: Inhibition of PRKCD (unknown origin)
[14] = target: Homeodomain-interacting protein kinase 2 (Homo sapiens, UniProt Q9H2X6); test: Inhibition of HIPK2 (unknown origin)
[15] = target: Tyrosine-protein kinase Fgr (Homo sapiens, UniProt P09769); test: Inhibition of FGR (unknown origin)
[16] = target: Mitogen-activated protein kinase kinase kinase kinase 5 (Homo sapiens, UniProt Q9Y4K4); test: Inhibition of MAP4K5 (unknown origin)
[17] = Effect on ccl6 gene expression in 5XFAD mouse cortex at 1200 ppm administered as rodent chow starting from 1.5 months and measured after 7 months by RNA-Seq analysis (reference value: 4.103 to 8.161 RPKM); format: functional; details: route po, time 5.5 months, 4015 h
[18] = target: Phosphorylase b kinase gamma catalytic chain, liver/testis isoform (Homo sapiens, UniProt P15735); test: Inhibition of PHKG2 (unknown origin)
[19] = Oral bioavailability in mouse at 45 mg/kg administered as single via gavage; format: ADME, organism-based; details: in vivo
[20] = system: Mus musculus; test: Effect on circulating leukocytes in wildtype mouse assessed as percentage of CD45+/PI- cells expressing CD11b at 1200 ppm administered as rodent chow for 10 to 24 weeks (reference value: 6.22 to 25.7 %); format: functional; details: route po, time 10-24 weeks
[21] = target: Serine/threonine-protein kinase D3 (Homo sapiens, UniProt O94806); test: Inhibition of PRKCN (unknown origin)
[22] = target: Tyrosine-protein kinase ABL2 (Homo sapiens, UniProt P42684); test: Inhibition of ABL2 (unknown origin)
[23] = Effect on ccl6 gene expression in 5XFAD mouse thalamus at 1200 ppm administered as rodent chow starting from 1.5 months and measured after 7 months by RNA-Seq analysis (reference value: 3.667 to 7.093 RPKM); format: functional; details: route po, time 5.5 months, 4015 h
[24] = target: Tyrosine-protein kinase Lck (Homo sapiens, UniProt P06239); test: Inhibition of LCK (unknown origin)
[25] = target: Phosphatidylinositol 4-kinase beta (Homo sapiens, UniProt Q9UBF8); test: Inhibition of PI4KB (unknown origin)
Chain of Phosphatidylinositol 4-kinase beta (Q9UBF8 whole entry): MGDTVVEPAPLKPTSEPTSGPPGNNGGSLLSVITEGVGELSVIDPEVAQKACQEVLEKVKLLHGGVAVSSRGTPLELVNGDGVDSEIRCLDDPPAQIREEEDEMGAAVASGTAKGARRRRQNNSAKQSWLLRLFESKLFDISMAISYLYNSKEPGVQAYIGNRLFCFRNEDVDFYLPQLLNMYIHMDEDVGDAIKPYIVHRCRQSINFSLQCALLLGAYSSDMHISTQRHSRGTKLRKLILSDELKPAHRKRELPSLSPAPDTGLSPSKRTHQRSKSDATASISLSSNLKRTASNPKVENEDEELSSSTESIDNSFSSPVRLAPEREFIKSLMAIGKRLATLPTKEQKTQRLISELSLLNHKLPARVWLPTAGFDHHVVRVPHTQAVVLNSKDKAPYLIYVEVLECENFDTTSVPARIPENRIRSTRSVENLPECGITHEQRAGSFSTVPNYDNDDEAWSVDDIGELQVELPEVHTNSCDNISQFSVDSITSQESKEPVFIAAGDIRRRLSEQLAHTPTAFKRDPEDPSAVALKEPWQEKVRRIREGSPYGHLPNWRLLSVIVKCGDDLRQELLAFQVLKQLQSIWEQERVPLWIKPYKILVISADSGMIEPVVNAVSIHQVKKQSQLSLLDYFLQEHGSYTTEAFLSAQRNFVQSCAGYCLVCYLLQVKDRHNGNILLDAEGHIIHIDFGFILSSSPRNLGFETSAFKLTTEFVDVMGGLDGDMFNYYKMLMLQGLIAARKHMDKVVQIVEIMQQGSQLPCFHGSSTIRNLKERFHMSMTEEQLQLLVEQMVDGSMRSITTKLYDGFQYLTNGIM

Chain of Serine/threonine-protein kinase 25 (O00506 whole entry): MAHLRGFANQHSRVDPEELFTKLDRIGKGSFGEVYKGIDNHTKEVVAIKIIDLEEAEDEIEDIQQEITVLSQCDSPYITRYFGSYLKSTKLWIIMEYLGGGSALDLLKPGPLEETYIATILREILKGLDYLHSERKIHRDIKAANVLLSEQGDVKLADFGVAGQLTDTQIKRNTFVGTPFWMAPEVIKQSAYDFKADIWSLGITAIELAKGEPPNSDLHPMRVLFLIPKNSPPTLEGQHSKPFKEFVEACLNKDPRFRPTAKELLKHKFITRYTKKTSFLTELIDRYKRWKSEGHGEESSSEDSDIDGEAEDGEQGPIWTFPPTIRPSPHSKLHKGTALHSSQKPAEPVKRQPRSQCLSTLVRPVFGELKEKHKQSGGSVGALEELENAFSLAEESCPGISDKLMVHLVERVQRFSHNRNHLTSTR
Chain of Tyrosine-protein kinase ABL2 (P42684 whole entry): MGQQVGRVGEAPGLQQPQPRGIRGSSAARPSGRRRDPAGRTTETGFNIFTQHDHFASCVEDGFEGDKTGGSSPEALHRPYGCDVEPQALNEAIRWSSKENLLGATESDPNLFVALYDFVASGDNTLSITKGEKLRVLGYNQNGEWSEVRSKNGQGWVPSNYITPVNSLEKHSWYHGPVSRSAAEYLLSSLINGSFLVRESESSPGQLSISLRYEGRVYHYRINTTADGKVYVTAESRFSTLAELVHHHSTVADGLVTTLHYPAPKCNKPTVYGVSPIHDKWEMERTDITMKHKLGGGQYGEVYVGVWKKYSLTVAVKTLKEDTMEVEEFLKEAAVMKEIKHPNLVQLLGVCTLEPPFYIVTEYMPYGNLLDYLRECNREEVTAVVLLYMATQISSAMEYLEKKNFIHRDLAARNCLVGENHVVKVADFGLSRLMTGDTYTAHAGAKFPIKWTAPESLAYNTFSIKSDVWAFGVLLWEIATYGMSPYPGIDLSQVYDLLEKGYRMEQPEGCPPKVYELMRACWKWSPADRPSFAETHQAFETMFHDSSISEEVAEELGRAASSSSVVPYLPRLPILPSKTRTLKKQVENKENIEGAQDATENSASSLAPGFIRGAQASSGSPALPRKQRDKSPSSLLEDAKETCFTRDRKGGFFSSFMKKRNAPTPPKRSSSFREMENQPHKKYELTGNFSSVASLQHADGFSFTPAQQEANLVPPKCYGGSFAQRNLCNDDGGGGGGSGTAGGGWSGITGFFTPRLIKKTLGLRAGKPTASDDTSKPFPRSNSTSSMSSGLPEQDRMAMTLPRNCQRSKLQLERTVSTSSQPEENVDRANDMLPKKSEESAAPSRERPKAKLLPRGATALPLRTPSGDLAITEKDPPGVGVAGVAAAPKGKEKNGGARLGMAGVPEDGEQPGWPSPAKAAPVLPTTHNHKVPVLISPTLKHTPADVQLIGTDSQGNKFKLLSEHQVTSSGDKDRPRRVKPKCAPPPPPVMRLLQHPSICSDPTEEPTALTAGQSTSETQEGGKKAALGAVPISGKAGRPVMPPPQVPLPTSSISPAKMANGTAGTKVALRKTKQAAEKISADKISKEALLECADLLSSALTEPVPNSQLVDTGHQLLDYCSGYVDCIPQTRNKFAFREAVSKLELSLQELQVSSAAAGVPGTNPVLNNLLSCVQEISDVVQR
Chain of Tyrosine-protein kinase Fgr (P09769 whole entry): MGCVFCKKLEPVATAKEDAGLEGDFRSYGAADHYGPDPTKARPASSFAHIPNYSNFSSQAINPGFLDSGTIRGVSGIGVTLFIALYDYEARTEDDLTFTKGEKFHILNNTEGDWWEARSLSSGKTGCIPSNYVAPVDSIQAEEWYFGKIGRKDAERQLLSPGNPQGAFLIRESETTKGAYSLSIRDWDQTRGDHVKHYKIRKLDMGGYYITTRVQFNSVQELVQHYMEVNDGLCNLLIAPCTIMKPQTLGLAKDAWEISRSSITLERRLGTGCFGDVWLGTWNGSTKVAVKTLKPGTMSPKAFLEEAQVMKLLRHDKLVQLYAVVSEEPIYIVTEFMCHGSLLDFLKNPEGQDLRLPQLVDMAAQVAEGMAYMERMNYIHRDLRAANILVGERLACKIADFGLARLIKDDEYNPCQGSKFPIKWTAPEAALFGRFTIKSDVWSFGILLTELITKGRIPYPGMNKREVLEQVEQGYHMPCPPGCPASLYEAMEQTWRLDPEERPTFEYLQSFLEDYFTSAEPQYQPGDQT
Chain of Tyrosine-protein kinase Fer (P16591 whole entry): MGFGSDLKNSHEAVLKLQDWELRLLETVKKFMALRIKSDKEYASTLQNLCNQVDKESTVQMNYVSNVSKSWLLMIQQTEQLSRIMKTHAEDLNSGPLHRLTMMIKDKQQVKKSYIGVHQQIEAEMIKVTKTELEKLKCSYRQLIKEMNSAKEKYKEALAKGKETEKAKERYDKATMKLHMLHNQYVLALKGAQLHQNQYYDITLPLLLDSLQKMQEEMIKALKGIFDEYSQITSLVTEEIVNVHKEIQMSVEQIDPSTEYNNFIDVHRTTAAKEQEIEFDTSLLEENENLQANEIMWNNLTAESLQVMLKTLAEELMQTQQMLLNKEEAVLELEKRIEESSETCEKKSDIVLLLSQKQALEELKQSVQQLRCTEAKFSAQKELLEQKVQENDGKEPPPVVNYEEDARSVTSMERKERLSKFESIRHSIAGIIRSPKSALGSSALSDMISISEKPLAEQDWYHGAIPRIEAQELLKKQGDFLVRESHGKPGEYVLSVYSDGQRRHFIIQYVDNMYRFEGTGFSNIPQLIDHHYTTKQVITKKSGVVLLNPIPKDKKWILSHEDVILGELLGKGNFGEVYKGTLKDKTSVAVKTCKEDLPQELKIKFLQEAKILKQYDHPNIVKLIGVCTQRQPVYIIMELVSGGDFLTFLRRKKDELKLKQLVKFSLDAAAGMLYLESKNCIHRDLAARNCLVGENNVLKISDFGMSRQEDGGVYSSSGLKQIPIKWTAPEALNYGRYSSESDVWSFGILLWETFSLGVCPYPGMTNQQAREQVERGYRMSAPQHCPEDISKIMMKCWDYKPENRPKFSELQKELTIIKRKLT
Chain of Serine/threonine-protein kinase D3 (O94806 whole entry): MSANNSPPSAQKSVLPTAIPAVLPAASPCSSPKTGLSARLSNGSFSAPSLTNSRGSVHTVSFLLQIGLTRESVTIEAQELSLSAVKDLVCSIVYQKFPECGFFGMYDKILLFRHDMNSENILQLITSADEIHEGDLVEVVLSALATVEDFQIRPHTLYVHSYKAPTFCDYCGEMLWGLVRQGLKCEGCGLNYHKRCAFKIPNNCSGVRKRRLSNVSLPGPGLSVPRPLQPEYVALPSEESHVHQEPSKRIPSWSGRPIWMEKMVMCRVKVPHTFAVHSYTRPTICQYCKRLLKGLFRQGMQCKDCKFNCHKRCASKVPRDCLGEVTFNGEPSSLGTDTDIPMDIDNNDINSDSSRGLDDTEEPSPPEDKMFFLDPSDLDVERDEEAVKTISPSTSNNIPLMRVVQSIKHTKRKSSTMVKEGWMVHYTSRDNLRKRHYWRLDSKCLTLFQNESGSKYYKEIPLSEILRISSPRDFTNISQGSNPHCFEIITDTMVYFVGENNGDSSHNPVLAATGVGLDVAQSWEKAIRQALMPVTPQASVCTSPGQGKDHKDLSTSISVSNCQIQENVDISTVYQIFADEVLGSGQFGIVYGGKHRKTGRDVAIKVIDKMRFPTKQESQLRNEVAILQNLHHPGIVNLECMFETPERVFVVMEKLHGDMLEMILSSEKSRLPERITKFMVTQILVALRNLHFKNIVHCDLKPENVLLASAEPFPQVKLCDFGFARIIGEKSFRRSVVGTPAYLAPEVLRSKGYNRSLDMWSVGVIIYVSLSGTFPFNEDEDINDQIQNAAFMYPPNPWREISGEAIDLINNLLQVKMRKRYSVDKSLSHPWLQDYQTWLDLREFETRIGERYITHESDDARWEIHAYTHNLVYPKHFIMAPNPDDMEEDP
Chain of Phosphorylase b kinase gamma catalytic chain, liver/testis isoform (P15735 whole entry, canonical isoform): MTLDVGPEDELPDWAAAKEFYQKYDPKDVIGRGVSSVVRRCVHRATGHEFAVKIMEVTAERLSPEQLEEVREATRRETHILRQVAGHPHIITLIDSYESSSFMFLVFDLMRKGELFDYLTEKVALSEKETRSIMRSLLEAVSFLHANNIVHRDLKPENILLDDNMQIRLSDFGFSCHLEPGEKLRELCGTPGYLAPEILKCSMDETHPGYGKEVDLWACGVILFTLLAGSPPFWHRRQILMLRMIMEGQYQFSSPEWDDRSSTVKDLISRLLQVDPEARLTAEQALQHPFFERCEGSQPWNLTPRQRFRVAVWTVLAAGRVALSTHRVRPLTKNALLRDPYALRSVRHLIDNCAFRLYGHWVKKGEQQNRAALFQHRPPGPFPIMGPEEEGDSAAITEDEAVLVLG

concentration at 2555 h [1]: 5 µM
inhibition [2]: Active
Compound: FC(F)(F)c1ccc(CNc2ccc(Cc3c[nH]c4ncc(Cl)cc34)cn2)cn1 [PEXIDARTINIB]

Compound: COc1ncc(F)cc1CNc1ccc(Cc2c[nH]c3ncc(C)cc23)c(F)n1 [PLX-5622]
Time [3]: 12.7 s
IC50 [4]: > 1000 nM
Activity [5]: ~50%
Activity [6]: 17
IC50 [7]: > 1000 nM
Activity [8]: 10.895 RPKM
concentration at 4320 h [9]: 2390 ng/mL
IC50 [10]: > 1000 nM
IC50 [11]: 390 nM
IC50 [12]: > 1000 nM
IC50 [13]: > 1000 nM
IC50 [14]: > 1000 nM
IC50 [15]: > 1000 nM
IC50 [16]: > 1000 nM
Activity [17]: 0.241 RPKM
IC50 [18]: > 1000 nM
bioavailability [19]: 59%
Activity [20]: 18.9%
IC50 [21]: > 1000 nM
IC50 [22]: > 1000 nM
Activity [23]: 0 RPKM
IC50 [24]: > 1000 nM
IC50 [25]: > 1000 nM
